Laboratory results as given in ChEMBL document CHEMBL1150579, “Anti-lipid-peroxidative principles from Tournefortia sarmentosa” (J Nat Prod, 2002).

Columns and labels:
[1] = Antioxidant activity against Cu2+-induced lipid peroxidation in human plasma LDL preincubated for 1 hr before Cu2+ challenge; format: functional, cell-free
Procedure, shortened: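 LDL from fasting plasma of healthy adult men not taking vitamin supplements. LDL was preincubated with compound at 37 °C for 1 h. Oxidation was started with CuSO4 (final 10 µM) and run for 2 h at 37 °C, shaken at 120 rpm. Conjugated dienes in the supernatant were read at 232 nm. IC50 is the concentration giving 50% inhibition of diene formation, taken from concentration curves.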

[2] = Antioxidant activity against Cu2+-induced lipid peroxidation in human plasma LDL preincubated for 1 hr before Cu2+ challenge relative to probucol; format: functional, cell-free
Procedure, shortened: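 Same Cu2+-induced human LDL assay as above, with 1 h compound preincubation, 10 µM CuSO4 for 2 h at 37 °C, and conjugated dienes read at 232 nm. Probucol (10 µM, in 10% ethanol) was the positive control, with its potency set at 1.0. Relative potency = IC50(probucol)/IC50(compound).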

## O=C(/C=C/c1ccc(O)c2c1C=Cc1cc(O)c(O)cc1O2)O[C@H](Cc1ccc(O)c(O)c1)C(=O)O [ISOSALVIANOLIC ACID C]
[1]
  IC50: 2720 nM
[2]
  Activity: 1.6

## O=C(O)/C=C/c1ccc(O)c2c1C=Cc1cc(O)c(O)cc1O2 [TOURNEFOLIC ACID B]
[1]
  IC50: 2320 nM
[2]
  Activity: 1.9

## O=C(O)/C=C/c1ccc(O)c2oc(-c3ccc(O)c(O)c3)cc12 [TOURNEFOLIC ACID A]
[1]
  IC50: 4810 nM
[2]
  Activity: 1.1

## O=C(O)/C=C/c1ccc(O)c(O)c1/C=C/c1ccc(O)c(O)c1 [SALVIANOLIC ACID F]
[1]
  IC50: 5440 nM
[2]
  Activity: 0.8

## O=C(/C=C/c1ccc(O)c(O)c1)O[C@H](Cc1ccc(O)c(O)c1)C(=O)O [ROSMARINIC ACID]
[1]
  IC50: 1810 nM
[2]
  Activity: 2.2

## CC(C)(Sc1cc(C(C)(C)C)c(O)c(C(C)(C)C)c1)Sc1cc(C(C)(C)C)c(O)c(C(C)(C)C)c1 [PROBUCOL]
[1]
  IC50: 4300 nM

## O=C(/C=C/c1ccc(O)c2c1[C@H](C(=O)O)[C@@H](c1ccc(O)c(O)c1)O2)O[C@H](Cc1ccc(O)c(O)c1)C(=O)O [LITHOSPERMIC ACID]
[1]
  IC50: 1000 nM
[2]
  Activity: 4.3

## O=C(/C=C/c1ccc(O)c(O)c1/C=C/c1ccc(O)c(O)c1)O[C@H](Cc1ccc(O)c(O)c1)C(=O)O [SALVIANOLIC ACID A]
[1]
  IC50: 590 nM
[2]
  Activity: 7.3

## O=Cc1ccc(O)c2oc(-c3ccc(O)c(O)c3)cc12 [TOURNEFOLAL]
[1]
  IC50: 4700 nM
[2]
  Activity: 1.09

## CCOC(=O)/C=C/c1ccc(O)c2c1C=Cc1cc(O)c(O)cc1O2 [TOURNEFOLIC ACID B ETHYL ESTER]
[1]
  IC50: 510 nM
[2]
  Activity: 8.6
